Experimental data published in ChEMBL document CHEMBL3603769, “1,5-Disubstituted benzimidazoles that direct cardiomyocyte differentiation from mouse embryonic stem cells” (2015).

Experiments:
Assay type in all cases: functional, Embryonic stem cell
[1] = Induction of cardiomyogenesis in mouse ESC transfected with alpha-MHC at 0.78 to 12.5 uM treated on day 2 to 4 followed by cell reseeding in normal growth media on day 6, 8 measured on day 10 by GFP reporter gene assay relative to vehicle-treated control
Outline: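 mESCs stably carrying αMHC-promoter eGFP, expanded feeder-free with LIF on poly-D-lysine (5 passages), then seeded about 1000 cells/well on gelatin in growth media without LIF. From day 2, compound added in equal volume of media at 2× final (0.78–12.5 μM; 50 mM DMSO stocks). Cultures kept at 37 °C, 5% CO2, fixed in paraformaldehyde on day 9 or 10 and DAPI-stained. αMHC-eGFP fluorescence imaged automatically and expressed as fold-change over DMSO-treated cells.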

[2] = Induction of cardiomyogenesis in mouse ESC transfected with alphaMHC-eGFP at 6 uM treated on day 2 to 4 followed by cell reseeding in normal growth media on day 6 and 8 measured on day 12 by alpha-Actinin Alexa568-based immunohistochemical analysis relative to vehicle-treated control
Outline: (§1)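 αMHC-eGFP mESCs dosed at 3 or 6 μM on days 2 and 4, then fixed at day 10 or 12 in 4% paraformaldehyde for 40 min at room temperature. Cells were permeabilized and blocked 30 min in PBS with 10% horse serum and 0.2% Triton X-100. Staining used mouse anti-α-actinin (1:200, 60 min) then donkey anti-mouse Alexa568 (1:400, with DAPI, 60 min). Integrated Alexa568 intensity was reported relative to DMSO vehicle.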

[3] = Induction of cardiomyogenesis in mouse ESC transfected with alphaMHC-eGFP at 3 uM treated on day 2 to 4 followed by cell reseeding in normal growth media on day 6 and 8 measured on day 12 by alpha-Actinin Alexa568-based immunohistochemical analysis relative to vehicle-treated control; outline: as §1
[4] = Induction of cardiomyogenesis in mouse ESC transfected with alpha-MHC at 3 uM treated on day 2 to 4 followed by cell reseeding in normal growth media on day 6, 8 measured on day 12 by GFP reporter gene assay relative to vehicle-treated control
Outline: (§2)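 αMHC-eGFP mESCs seeded in growth media without LIF, dosed at 3 or 6 μM on days 2 and 4, and fed growth media on days 6 and 8. Cultures were then fixed in 4% paraformaldehyde. Integrated intensity of αMHC-eGFP fluorescence was measured by automated imaging as fold increase over DMSO vehicle. nsRED autofluorescence was subtracted.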

[5] = Induction of cardiomyogenesis in mouse ESC transfected with alpha-MHC at 6 uM treated on day 2 to 4 followed by cell reseeding in normal growth media on day 6, 8 measured on day 12 by GFP reporter gene assay relative to vehicle-treated control; outline: as §2

Structure (SMILES)	fold change (FC) [1]	further results
COc1ccccc1-n1cnc2cc(Nc3ccc4ccccc4c3)ccc21	3.1	–
Cc1nnc(Nc2ccc3c(c2)nnn3-c2ccccc2)c2ccccc12	3.1	–
Cc1nnc(Nc2ccc3c(c2)ncn3-c2ccccc2O)c2ccccc12	2.1	–
c1ccc(-n2cnc3cc(Nc4cnccn4)ccc32)cc1	2.4	–
Cc1nnc(Nc2ccc3c(c2)ncn3C2CCOCC2)c2ccccc12	1.6	–
COc1ccccc1-n1cnc2cc(Nc3ccccn3)ccc21	1.5	–
c1ccc(-n2cnc3cc(Nc4cccnc4)ccc32)cc1	7.8	–
Cc1nnc(Nc2ccc3c(ccn3-c3ccccc3)c2)c2ccccc12	2	–
Cc1nnc(Nc2ccc3c(c2)nc(N(C)C)n3-c2ccccc2)c2ccccc12	3.7	–
COc1ccccc1-n1cnc2cc(Nc3ccccc3)ccc21	0.7	–
Cc1nnc(Nc2ccc3c(c2)nc(N)n3-c2ccccc2)c2ccccc12	2.1	–
COc1cccc(-n2cnc3cc(NCCc4ccccc4)ccc32)c1	1.4	–
Cc1nnc(Nc2ccc3c(c2)ncn3C2CCN(C)CC2)c2ccccc12	4.4	–
c1ccc(-c2ccc(CNc3ccc4c(c3)ncn4-c3ccccc3)cn2)cc1	3	–
Brc1ccc(CNc2ccc3c(c2)ncn3-c2ccccc2)s1	3.1	–
COc1cccc(-n2cnc3cc(NCc4ccccc4OC)ccc32)c1	1.7	–
COc1ccc(-n2cnc3cc(Nc4nnc(C)c5ccccc45)ccc32)cc1	10	–
COc1cccc(Nc2ccc3c(c2)ncn3-c2ccccc2OC)c1	3.8	–
c1ccc(CN2CCC(CNc3ccc4c(c3)ncn4-c3ccccc3)CC2)cc1	4.3	–
COc1ccccc1-n1cnc2cc(Nc3ncccn3)ccc21	1.1	–
Nc1ccc2c(c1)ncn2-c1ccccc1	3	–
CC(=O)Nc1ccc2c(c1)ncn2-c1ccccc1	1.2	–
Cc1nnc(Nc2ccc3c(c2)ncn3-c2cccc(C(F)(F)F)c2)c2ccccc12	0.5	–

Structure (SMILES)	fold change (FC) [1]	further results
c1ccc(-n2cnc3cc(NCc4ccco4)ccc32)cc1	2.2	–
Cc1nnc(Nc2ccc3c(c2)ncn3C2CC2)c2ccccc12	0.9	–
Cc1cccc(-n2cnc3cc(Nc4ccc(C)nn4)ccc32)c1	7.9	–
Cc1nnc(Nc2ccc3c(c2)ncn3-c2ccccn2)c2ccccc12	2.2	–
COc1ccccc1-n1cnc2cc(Nc3nnc(C)c4ccccc34)cnc21	2.5	–
Cc1nnc(Nc2ccc3c(c2)ncn3C)c2ccccc12	1.6	–
Cc1nnc(Nc2ccc3c(c2)ncn3C2CCCCC2)c2ccccc12	3.3	–
CCCc1ccc(-n2cnc3cc(Nc4nnc(C)c5ccccc45)ccc32)cc1	0.7	–
COc1cccc(-n2cnc3cc(Nc4nnc(OC)c5ccccc45)ccc32)c1	7.1	–
COc1cccc(-n2cnc3cc(Nc4nnc(-c5ccccc5)c5ccccc45)ccc32)c1	1	–
COc1ccccc1-n1cnc2cc(Nc3nnc(C)c4ccccc34)ccc21	4.3	–
Cc1nnc(Nc2ccc3c(c2)ncn3-c2ccccc2C(C)C)c2ccccc12	4.4	–
COc1cccc(-n2cnc3cc(NC(=O)c4ccccn4)ccc32)c1	1.7	–
FC(F)(F)c1ccc(CNc2ccc3c(c2)ncn3-c2ccccc2)cn1	2.9	–
COc1cccc(-n2cnc3cc(Nc4nnc(C)c5ccccc45)ccc32)c1	18.6	–
Cc1nnc(Nc2ccc3c(c2)ncn3-c2ccccc2)c2ccccc12	9.6	fold change (FC) [2]: 20; fold change (FC) [3]: 10; fold change (FC) [4]: 10; fold change (FC) [5]: 20
c1ccc(-n2cnc3cc(NCc4cccs4)ccc32)cc1	0.75	–
Cc1nnc(Nc2ccc3c(c2)ncn3-c2ccc(C(F)(F)F)cc2)c2ccccc12	1.6	–
COc1cccc(-n2cnc3cc(Nc4nnc(Cl)c5ccccc45)ccc32)c1	6.7	–
Clc1ncccc1CNc1ccc2c(c1)ncn2-c1ccccc1	1.4	–
COc1cccc(-n2cnc3cc(Nc4nncc5ccccc45)ccc32)c1	13.7	–
COc1cccc(-n2cnc3cc(Nc4nnc(Cc5ccccc5)c5ccccc45)ccc32)c1	2	–
Cn1cccc1CNc1ccc2c(c1)ncn2-c1ccccc1	1.6	–
